# Measured values gathered from unrelated publications.
# Target: Activin receptor type-1 (ACVR1, Homo sapiens, UniProt Q04771)
# One construct used (Q04771 21-509): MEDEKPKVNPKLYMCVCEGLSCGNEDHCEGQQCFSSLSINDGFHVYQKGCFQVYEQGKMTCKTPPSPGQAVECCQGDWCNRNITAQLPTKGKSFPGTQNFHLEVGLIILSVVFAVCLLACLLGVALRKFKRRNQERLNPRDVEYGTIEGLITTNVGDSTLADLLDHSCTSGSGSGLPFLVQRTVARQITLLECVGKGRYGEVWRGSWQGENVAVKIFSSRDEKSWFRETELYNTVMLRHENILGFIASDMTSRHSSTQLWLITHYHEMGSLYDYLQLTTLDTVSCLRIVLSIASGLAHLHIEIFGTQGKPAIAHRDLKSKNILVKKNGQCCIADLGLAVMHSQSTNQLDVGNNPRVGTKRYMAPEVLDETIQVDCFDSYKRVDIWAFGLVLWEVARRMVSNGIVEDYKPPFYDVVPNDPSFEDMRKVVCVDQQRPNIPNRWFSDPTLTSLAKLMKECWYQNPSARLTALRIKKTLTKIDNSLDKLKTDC
Compound,assay,setting,remaining binding [%]
COc1cnc(Nc2cccc(S(N)(=O)=O)c2)nc1N1CCN(c2ccccc2)CC1,"binding, competition with immobilised ligand",1 µM,100
CSc1cccnc1N1CCN(Cc2nc3ccccc3[nH]2)CC1,"cell-free assay, competition with immobilised ligand",1 µM,100
c1cncc(-c2cccc(Nc3nccc(NC4CCCCC4)n3)c2)c1,"binding, competition with immobilised ligand",10 µM,15
N[C@H]1CCN(c2nccc(-c3cnn4ncccc34)n2)C1,binding,1 µM,85
FC(F)(F)Oc1cccc(-c2cnc3ccc(-c4ccncc4)nn23)c1,"cell-free assay, competition with immobilised ligand",5 µM,8.9
F[C@@H]1CCN(c2nccc(-c3cnn4ncccc34)n2)C1,binding,1 µM,80
COCCOc1nc(-c2ccc(Cl)nc2)nc2c1CN(C(=O)c1ncn3ccccc13)CC2,"cell-free assay, competition with immobilised ligand",0.1 µM,100
CN(CCCC(F)(F)F)c1nccc(-c2cnn3ncccc23)n1,binding,1 µM,77
COc1ccc2c(O[C@@H]3C[C@H]4C(=O)N[C@]5(C(=O)O)CC5/C=C\CCCCC[C@H](NC(=O)OC5CCCC5)C(=O)N4C3)cc(-c3csc(NC(=O)C(C)C)n3)nc2c1C (stereo partly drawn),"cell-free assay, competition with immobilised ligand",1 µM,100
Cc1cnc(Nc2ccc(C(=O)N3CCC(N4CCCC4)CC3)cc2)nc1-c1cc2ccccc2s1,"binding, competition with immobilised ligand",1 µM,72
C[C@@]1(Cc2ccc(C#N)cc2)C(=O)N(c2cc(Cl)cc(Cl)c2)c2ncc(C(=O)NC3(c4nc(C5CCC5)no4)CC3)n21,"cell-free assay, competition with immobilised ligand",1 µM,89
C=CC(=O)N1CCC(C(=O)NCC(=O)N2CCN(c3nc(-c4cnc(N)nc4C(F)F)nc(N4CCOCC4)n3)CC2)CC1,"binding, competition with immobilised ligand",1 µM,100
Cc1nccc(COC(=O)N2C[C@@H]3[C@@H](CNC(=O)c4ccc5[nH]nnc5c4)[C@@H]3C2)n1,"cell-free assay, competition with immobilised ligand",1 µM,95
Cc1cnn2ncc(-c3ccnc(N(C)C)n3)c2c1,binding,1 µM,100
CCN1CCN(Cc2ccc(C(=O)Nc3ccc(C)c(Oc4ccc5c(c4)CC(=O)N5)c3)cc2C(F)(F)F)CC1,"binding, competition with immobilised ligand",1 µM,100
CN(c1nccc(-c2cnn3ncccc23)n1)C1CC1,binding,1 µM,93
O=C(c1ccc(Nc2nccc(-c3cc4ccccc4s3)n2)cc1)N1CCC(N2CCCC2)CC1,"binding, competition with immobilised ligand",1 µM,26
O=C(Nc1c[nH]nc1C(=O)NC1CCNCC1)c1cc(F)cc(F)c1,"binding, competition with immobilised ligand",1 µM,100
COc1ccc2c(c1)O[C@@H](c1ccc(OC)c(OC)c1)C[C@H]2NC(=O)C1(c2ccc3c(c2)OC(F)(F)O3)CC1,"cell-free assay, competition with immobilised ligand",1 µM,100
C[C@H]1CCN(c2nccc(-c3cnn4ncccc34)n2)C1,binding,1 µM,100
O=C(c1ccc(Nc2ncc(Cl)c(-c3ccc(Cl)s3)n2)cc1)N1CCC(N2CCCC2)CC1,"binding, competition with immobilised ligand",1 µM,41
